Series [1] has as its system HT-1080. Briefly: Antitumor activity against human HT1080 cells xenografted in chicken chorioallantoic membrane assessed as inhibition of tumor growth at 1 to 3 ug, iv measured on day 17 by CAM assay. Format: functional. The method in brief: (§1)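 Fertilized chicken eggs were incubated 10 days, then 3.5 × 10⁵ HT-1080 cells/egg were applied to the exposed chorioallantoic membrane. On day 11, drug was given iv in DMSO diluted in excipient (ethanol:cremophor:PBS 6.25:6.25:87.5). Read-out was tumor wet weight as % of untreated eggs, plus chick mortality. Data were pooled from two independent experiments of 10–12 eggs each.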

For series [2], the system named is HT-1080. Briefly: Antiangiogenic activity in human HT1080 cells xenografted in chicken chorioallantoic membrane assessed as vascular disruption at 1 to 3 ug, iv measured on day 17 by CAM assay. Format: functional. In general terms: A xenograft is tissue or cells of one species grown in another, often human tumour cells in immunodeficient mice.
In series [3] the test system is M21. Briefly: Cell cycle arrest in human M21 cells assessed as accumulation at G2/M phase at 5 times IC50 after 24 hrs using propidium iodide staining by flow cytometric analysis (reference value: 9%). Format: functional. The method in brief: (§2)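 Cells were trypsinized, fixed in ice-cold ethanol, treated with RNase, and stained with propidium iodide (1 mg/mL stock) for 1 h on ice. Cell-cycle distribution was measured by flow cytometry.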

Series [4] has as its system M21. Briefly: Disruption of cytoskeleton microtubule structure of human M21 cells at 5 times IC50 after 16 hrs by indirect immunofluorescence assay. Format: functional, cell-based. The method in brief: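 Cells were fixed in 3.7% formaldehyde, permeabilized with saponin, and stained with anti-β-tubulin TUB 2.1, Alexa-488 anti-mouse secondary and DAPI. Fluorescence microscopy was used for imaging.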

Series [5] concerns M21. Briefly: Cell cycle arrest in human M21 cells assessed as accumulation at G0/G1 phase at 5 times IC50 after 24 hrs using propidium iodide staining by flow cytometric analysis (reference value: 61%). The series is classed as functional. In short, it runs like this:
as §2

Series [6] can be described thus: Toxicity against fertilized chicken embryo assessed as mortality at 3 ug, iv by CAM assay. Format: organism-based, Gallus gallus. The conditions noted are these: in vivo, read-out: Activity. The method in brief:
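HT-1080 fibrosarcoma cells (3.5 × 10⁵ cells/egg) grafted onto the chorioallantoic membrane of fertilized chicken eggs (10 days preincubation). On day 11, drug in DMSO diluted into excipient (ethanol:cremophor:PBS 6.25:6.25:87.5) given iv at 3 µg per egg. Chick mortality recorded over 7-day tumor growth period. Untreated eggs as negative controls and for normalization. Cumulative results from two independent experiments, 10–12 eggs each.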

Series [7] deals with MDA-MB-231. Briefly: Displacement of N,N'-ethylenebis(iodoacetamide) from beta-tubulin colchicine-binding site in human MDA-MB-231 cells at 1000 times IC50 preincubated for 2 hrs before N,N'-ethylenebis(iodoacetamide) addition measured after 1.5 hrs by chemiluminescence assay. The series is classed as cell-based. In short, it runs like this:
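EBI (100, final) was added for 1.5 h at 37 °C with drug present; control was 0.5% DMSO. Sonicated lysates (20 µg protein) were run on 10% SDS-PAGE and blotted with anti-β-tubulin TUB 2.1. The β-tubulin–EBI adduct was scored by ECL.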

Series [8] relates to M21. Briefly: Cell cycle arrest in human M21 cells assessed as accumulation at S phase at 5 times IC50 after 24 hrs using propidium iodide staining by flow cytometric analysis (reference value: 30%). Format: functional. The method in brief:
as §2
On the technique in general: In flow cytometry, cells or beads pass a laser one at a time.

Series [9] can be described thus: Antiproliferative activity against human multidrug-resistant CEM/VLB cells after 48 hrs by SRB assay. Format: functional.
In series [10] the test system is HT-1080. Briefly: Antitumor activity against human HT1080 cells xenografted in chicken chorioallantoic membrane assessed as inhibition of tumor growth at 3 ug, iv measured on day 17 by CAM assay. The series is classed as functional. The method in brief: as §1
In the next series the test system is SK-OV-3. Briefly: Antiproliferative activity against human SKOV3 after 48 hrs by SRB assay. Format: functional, cell-based. The conditions noted are these: SK-OV-3, 48 h. In short, it runs like this:
(§3)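 Adherent cells were seeded per line (e.g. HT-29 5000, M21 3500, MCF7 7500, CHO and CHO-VV 3-2 and CHO-TAX 5-6 1000 cells/well) and grown 24 h at 37 °C, 5% CO₂. DMSO-solubilized drug was diluted in medium and added at 1000–0.98 nM for 48 h. Cells were fixed with cold 10% TCA and stained with 0.1% sulforhodamine B, with absorbance read at 530–565 nm.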
Background: The SRB assay estimates cell density from bound dye.

For another series, the system named is HT-29. Briefly: Antiproliferative activity against human HT-29 cells after 48 hrs by SRB assay. The series is classed as functional, cell-based. The conditions noted are these: HT-29, 48 h. In short, it runs like this: as §3
A further series relates to CHO. Briefly: Antiproliferative activity against Chinese hamster CHO after 48 hrs by SRB assay. The conditions noted are these: Cricetulus griseus.
The test system of series [11] is HT-1080. Briefly: Antiproliferative activity against human HT1080 after 48 hrs by SRB assay. Particulars: HT-1080, 48 h. The series is classed as functional, cell-based. In short, it runs like this:
as §3

A further series concerns DU-145. Briefly: Antiproliferative activity against human DU145 after 48 hrs by SRB assay. The series is classed as functional, cell-based. The conditions noted are these: DU-145, 48 h.
Series [12] in a line: Antiproliferative activity against mouse B16F0 after 48 hrs by SRB assay.
Series [13] has as its system CHO-VV 3-2. Briefly: Ratio of IC50 for colchicine and vinblastine-resistant CHO-VV 3-2 cells to IC50 for CHO cells. The series is classed as functional, Cricetulus griseus. In short, it runs like this:
(§4)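 Each ratio is the IC50 in the resistant line divided by the IC50 in its parental line (CHO for CHO-TAX 5-6 and CHO-VV 3-2; CEM for CEM-VLB).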

Series [14] deals with CHO-TAX 5-6. Briefly: Antiproliferative activity against paclitaxel-resistant CHO-TAX 5-6 cells after 48 hrs by SRB assay. The series is classed as functional, cell-based. Particulars: Cricetulus griseus, CHO-TAX 5-6, 48 h. The method in brief: as §3
The next series deals with L1210. Briefly: Antiproliferative activity against mouse L1210 after 48 hrs by SRB assay. Format: functional, cell-based. Particulars: L1210, 48 h.
The subject of series [15] is MDA-MB-231. Briefly: Antiproliferative activity against human MDA-MB-231 after 48 hrs by SRB assay. The series is classed as functional, cell-based. Particulars: MDA-MB-231, 48 h.
The subject of series [16] is CCRF-CEM. Briefly: Ratio of IC50 for human multidrug-resistant CEM/VLB cells to IC50 for human CEM cells. Format: functional. In short, it runs like this:
as §4

The subject of series [17] is CHO-VV 3-2. Briefly: Antiproliferative activity against colchicine and vinblastine-resistant CHO-VV 3-2 cells after 48 hrs by SRB assay. The series is classed as functional, cell-based. The conditions noted are these: Cricetulus griseus, CHO-VV 3-2, 48 h. The method in brief:
as §3

The next series deals with MCF7. Briefly: Antiproliferative activity against human MCF7 cells after 48 hrs by SRB assay. The series is classed as functional, cell-based. The conditions noted are these: MCF7, 48 h. The method in brief: as §3
Series [18] in a line: Antiproliferative activity against mouse P388D1 after 48 hrs by SRB assay. Particulars: P388D1, 48 h.
The test system of another series is K562. Briefly: Antiproliferative activity against human K562 after 48 hrs by SRB assay. Format: functional, cell-based. Particulars: K562, 48 h.
Series [19] relates to CCRF-CEM. Briefly: Antiproliferative activity against human CEM after 48 hrs by SRB assay. Format: functional, cell-based.
Series [20] concerns M21. Briefly: Antiproliferative activity against human M21 cells after 48 hrs by SRB assay. Format: functional, cell-based. The conditions noted are these: M21, 48 h. In short, it runs like this: as §3
Series [21] relates to CHO-TAX 5-6. Briefly: Ratio of IC50 for paclitaxel-resistant CHO-TAX 5-6 cells to IC50 for CHO cells. Format: functional, Cricetulus griseus. In short, it runs like this:
as §4

Active and inactive are the calls of the source. The calls are words filed in the database; no cut-off is given here.

With `COc1ccc(/C=C\c2cc(OC)c(OC)c(OC)c2)cc1O` [COMBRETASTATIN A4], in the series on HT-1080 [1], the “growth inhibition (GI)” value is reported as 45%. For the same compound, the Activity is listed as 48% in the series with HT-1080 [2], 98% in the series with M21 [3], 2% with M21 [5] and 0% in the series with M21 [8]. Moreover, the outcome with M21 [4] and in the series on MDA-MB-231 [7] was Active. Further, the mortality in series [6] is 45%.
As to `COc1cc(NS(=O)(=O)c2ccc(N3CCNC3=O)cc2)cc(OC)c1`, the 50% inhibitory concentration (IC50) (commonly the midpoint of a concentration-inhibition curve) came to 1010 nM in series [9]; 170 nM with SK-OV-3; 78 nM in the series on HT-29; 330 nM in the series with CHO; 150 nM in the series with HT-1080 [11]; 700 nM with DU-145. Also, the IC50 in series [12] was 280 nM; with CHO-TAX 5-6 [14] it was 220 nM; in the series with L1210, 110 nM; in the series with MDA-MB-231 [15] it was 340 nM; in the series with CHO-VV 3-2 [17], 690 nM; in the series with MCF7, 170 nM. For the same compound, the IC50 in series [18] is 200 nM; in the series with K562, 110 nM; in the series with CCRF-CEM [19] it was 170 nM; in the series on M21 [20], 60 nM. In addition, the growth inhibition (GI) in the series on HT-1080 [10] turned out to be 31%. Also, the Activity with M21 [3] was 59%; in the series on M21 [5], 13%; in the series on M21 [8], 28%. In addition, the outcome in the series with M21 [4] and with MDA-MB-231 [7] was Active. Moreover, the “Ratio IC50” value in the series with CHO-VV 3-2 [13] came out at 2.1; in the series with CCRF-CEM [16] it was 5.9; with CHO-TAX 5-6 [21], 0.67. Also, in series [6], the mortality is 13%.

For the origin of these results see ChEMBL document CHEMBL1909507, “Substituted phenyl 4-(2-oxoimidazolidin-1-yl)benzenesulfonamides as antimitotics. Antiproliferative, antiangiogenic and antitumoral activity, and quantitative structure-activity relationships” (Eur J Med Chem, 2011).
